Rows were chosen to be rich in hits. Some 2.9% of all compounds tested hit in one or more screens of this group.
HTRA1 inhibitor: HTRA1 serine protease inhibitors, primary screen, biochemical, fluorescence polarization, HTS; recombinant HTRA1, FP-rhodamine activity-based probe; 340,000 compounds, 0.5% hits; Q92743; inhibition, % at 5.96 µM; in the data active = inhibition above about 36%
PAD4 inh: human PAD4 inhibitors, primary screen, biochemical, fluorescence polarization, 1536-well format; recombinant PAD4, RCA probe fluorescence polarization; inhibition, % at 6.36 µM; 330,000 compounds, 0.41% hits;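 active = percent inhibition above a cutoff equal to the mean of all tested compounds plus 3 SD, cut at about 15% in these data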
Target sequence (Q9UM07 whole entry, looked up): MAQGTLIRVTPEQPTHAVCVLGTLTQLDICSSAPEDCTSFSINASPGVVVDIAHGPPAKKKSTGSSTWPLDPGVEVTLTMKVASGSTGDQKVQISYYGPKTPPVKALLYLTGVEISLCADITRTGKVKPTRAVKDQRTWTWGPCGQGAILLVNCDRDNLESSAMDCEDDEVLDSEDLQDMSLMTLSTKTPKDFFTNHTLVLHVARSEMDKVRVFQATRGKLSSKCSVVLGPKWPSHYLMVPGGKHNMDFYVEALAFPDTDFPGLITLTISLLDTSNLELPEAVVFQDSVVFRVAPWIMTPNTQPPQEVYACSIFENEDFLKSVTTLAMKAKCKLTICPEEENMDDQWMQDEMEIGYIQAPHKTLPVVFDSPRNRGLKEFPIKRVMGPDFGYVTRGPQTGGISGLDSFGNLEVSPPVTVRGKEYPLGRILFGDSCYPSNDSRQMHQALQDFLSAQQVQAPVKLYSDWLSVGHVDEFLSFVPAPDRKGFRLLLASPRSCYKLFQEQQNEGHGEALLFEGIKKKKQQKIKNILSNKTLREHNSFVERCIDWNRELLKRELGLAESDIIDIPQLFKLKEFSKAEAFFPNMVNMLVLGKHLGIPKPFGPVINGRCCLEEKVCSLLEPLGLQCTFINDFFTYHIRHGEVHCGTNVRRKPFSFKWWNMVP
TCR-CD3 inh: inhibitors of human TCR-CD3 interaction, primary screen, biochemical, fluorescence, TAMRA-labeled TCR probe; inhibition, % at 9.4 µM; 360,000 compounds, 0.37% hits; AID 651800, 2012; in the data active = inhibition above about 19%;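 also: recombinant mutant TCR 2C K166C tagged with TAMRA read by polarization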
ABHD4 inh: ABHD4 inhibitors, primary screen, biochemical, fluorescence polarization, mouse. (Lyso)-N-acylphosphatidylethanolamine lipase (Mus musculus), Q8VD66. purified mABHD4, FP-Rh probe fluorescence polarization. inhibition, % at 8.92 µM. 370,000 compounds, 0.54% hits. AID 720543, 2013;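 active = inhibition exceeding the mean over every tested compound plus 3 SD, cut at about 30% in these data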
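Doses – 8.92 µM, single dose · Material – wild-type mouse ABHD4 protein · Replication – single well per compound (singlicate) · Measure – percent inhibition of probe binding, normalized to plate controls · Schedule – 45 min compound pre-incubation plus 60 min probe step, 25 °C · Detection – fluorescence polarization with parallel and perpendicular emission, 525/598 nm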
SIAE inh: human SIAE inhibitors, primary screen, biochemical, fluorescence polarization, FP-Rh probe, 1536-well HTS; SIAE FP-Rh probe binding; inhibition, % at 9.66 µM; 370,000 compounds, 0.69% hits;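 active = inhibition above a cutoff: mean of compounds within the control limits plus 3 SD of those, cut at about 17% in these data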
PRMT1 FP inh: PRMT1 methyltransferase inhibitors, primary screen, biochemical, fluorescence polarization. inhibition, % at 2.79 µM. recombinant PRMT1, activity-based probe fluorescence polarization. AID 652257, 2013. Protein arginine N-methyltransferase 1 (Homo sapiens), Q99873. 370,000 compounds, 1.3% hits;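 active = inhibition above about 21% made by adding two undisclosed values, limit read from the data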
Numbers stand for hits.

Results for O=C(NC1CCCCC1)c1sc(=S)n2c1[nH]c(=O)c1ccccc12 ?
HTRA1 inhibitor: inactive; PAD4 inh: inactive; TCR-CD3 inh: inactive; ABHD4 inh: inactive; SIAE inh: inactive; PRMT1 FP inh: inactive

How did Cc1n[nH]c(C)c1S(=O)(=O)NCCc1cccc(F)c1 do in these assays?
ABHD4 inh: inactive; SIAE inh: inactive; PRMT1 FP inh: inactive

How did C/C(=C/c1nc(N)n(Cc2ccccc2)c1Cc1ccccc1)Cn1[nH]c(=O)n(-c2ccccc2)c1=O do in these assays?
ABHD4 inh: inactive; SIAE inh: inactive; PRMT1 FP inh: inactive

Results for O=C1CC(N2CCN(Cc3ccccc3)CC2)C(=O)N1c1ccccc1 (stereo not given) ?
HTRA1 inhibitor: inactive; PAD4 inh: inactive; TCR-CD3 inh: inactive; ABHD4 inh: inactive; SIAE inh: inactive; PRMT1 FP inh: inactive

How did NC(=O)c1ccc(-c2ccc(Br)cc2)o1 do in these assays?
HTRA1 inhibitor: inactive; PAD4 inh: inactive; TCR-CD3 inh: inactive; ABHD4 inh: inactive; SIAE inh: inactive; PRMT1 FP inh: inactive

Results for Oc1ccccc1-c1nnc(COc2ccccc2)o1 ?
HTRA1 inhibitor: inactive; PAD4 inh: inactive; TCR-CD3 inh: 34; ABHD4 inh: inactive; SIAE inh: inactive; PRMT1 FP inh: inactive

How did CCN(CC)C(=S)Sc1c(-c2ccccc2)c2cc(Cl)ccc2[nH]c1=O do in these assays?
HTRA1 inhibitor: inactive; PAD4 inh: inactive; TCR-CD3 inh: inactive; ABHD4 inh: inactive; SIAE inh: inactive; PRMT1 FP inh: 24.3

What do the screens show for `O=C(O)C1CSC(c2ccc3c(c2)OCO3)N1` (stereo not given)?
HTRA1 inhibitor: inactive; PAD4 inh: inactive; TCR-CD3 inh: inactive; ABHD4 inh: inactive; SIAE inh: inactive; PRMT1 FP inh: 27

Results for CC1CCCCC1N(C)C1CCN(C(=O)CNC(=O)/C=C/c2cccc(Cl)c2)CC1 (stereo not given) ?
HTRA1 inhibitor: inactive; PAD4 inh: inactive; TCR-CD3 inh: inactive; ABHD4 inh: inactive; SIAE inh: inactive; PRMT1 FP inh: 22

What do the screens show for `O=C1CCSc2cccc3cccc(c23)N1`?
HTRA1 inhibitor: inactive; PAD4 inh: inactive; TCR-CD3 inh: inactive; ABHD4 inh: inactive; SIAE inh: inactive; PRMT1 FP inh: inactive

Results for O=C(O[C@@H]1OC2COC(=O)c3cc(O)c(O)c(O)c3-c3c(cc(O)c(O)c3O)C(=O)O[C@@H]([C@H]1O)[C@@H]2O)c1cc(O)c(O)c(O)c1 ?
HTRA1 inhibitor: 41; PAD4 inh: inactive

What do the screens show for `COC(=O)/C(=C\c1c[nH]c2ccccc12)NC(C)=O`?
HTRA1 inhibitor: inactive; PAD4 inh: inactive; TCR-CD3 inh: inactive; ABHD4 inh: inactive; SIAE inh: inactive; PRMT1 FP inh: inactive

Results for Cc1ccc(NCc2nnc(SCC(=O)c3ccccc3)n2Cc2ccco2)c(C)c1 ?
HTRA1 inhibitor: inactive; PAD4 inh: inactive; TCR-CD3 inh: inactive; ABHD4 inh: inactive; SIAE inh: inactive; PRMT1 FP inh: 23.9

How did C=C1C(=O)C23CCC4C(C)(C(=O)OC)CCCC4(C)C2CCC1(O)C3 (stereo not given) do in these assays?
HTRA1 inhibitor: inactive; TCR-CD3 inh: inactive; ABHD4 inh: inactive; SIAE inh: inactive; PRMT1 FP inh: 28.9

How did Cc1ccc(C(=O)O)cc1N1C(=O)c2cccc3c([N+](=O)[O-])ccc(c23)C1=O do in these assays?
HTRA1 inhibitor: inactive; PAD4 inh: inactive; TCR-CD3 inh: inactive; ABHD4 inh: inactive; SIAE inh: inactive; PRMT1 FP inh: 22

What do the screens show for `O=[N+]([O-])c1ccc2c(c1)N([O-])C1(CCCCC1)[N+]2=O`?
TCR-CD3 inh: inactive; ABHD4 inh: 53; SIAE inh: inactive; PRMT1 FP inh: inactive

How did COc1cc(O)c(C(CC(=O)N2CC(C)OC(C)C2)c2ccc3c(c2)OCO3)c(OC)c1 (stereo not given) do in these assays?
ABHD4 inh: inactive; SIAE inh: inactive; PRMT1 FP inh: inactive

What do the screens show for `O=C(NC(Cc1ccccc1)C(=O)O)/C(=C\c1ccco1)NC(=O)c1ccccc1Br` (stereo not given)?
HTRA1 inhibitor: inactive; PAD4 inh: inactive; TCR-CD3 inh: inactive; ABHD4 inh: inactive; SIAE inh: inactive; PRMT1 FP inh: 24

Results for Nc1nc(-c2ccc(NC(=O)c3ccco3)cc2)cs1 ?
HTRA1 inhibitor: inactive; PAD4 inh: inactive; TCR-CD3 inh: inactive; ABHD4 inh: inactive; SIAE inh: inactive; PRMT1 FP inh: inactive

Results for O=C(Cc1cccc2ccccc12)Nc1ccc(-c2cc3ccccc3oc2=O)cc1 ?
HTRA1 inhibitor: inactive; PAD4 inh: inactive; TCR-CD3 inh: 38; ABHD4 inh: inactive; SIAE inh: inactive; PRMT1 FP inh: inactive

How did CCNC(=O)N(C)[C@H]1C[C@H]2c3[nH]c4c(-c5cccc(C)c5)cccc4c3CCN2C[C@H]1[C@H](C)O do in these assays?
ABHD4 inh: inactive; SIAE inh: inactive; PRMT1 FP inh: inactive

What do the screens show for `CCCCCCc1ccc(NC(=O)[C@@H]2CC=C[C@@H]3CCN(Cc4ccccc4)C(=O)[C@@H]32)cc1`?
ABHD4 inh: inactive; SIAE inh: inactive; PRMT1 FP inh: inactive

What do the screens show for `Cc1ccc(OCC(=O)OCC(=O)NC2CCS(=O)(=O)C2)cc1C` (stereo not given)?
HTRA1 inhibitor: inactive; TCR-CD3 inh: inactive; ABHD4 inh: inactive; SIAE inh: inactive; PRMT1 FP inh: inactive

How did O=C(CCCCl)Nc1c2c(nn1-c1ccccc1)CSC2 do in these assays?
HTRA1 inhibitor: inactive; PAD4 inh: inactive; TCR-CD3 inh: inactive; ABHD4 inh: inactive; SIAE inh: inactive; PRMT1 FP inh: 23.1

Results for Cc1oc(-c2ccccc2F)nc1CSCC(=O)NC1CCCC1 ?
HTRA1 inhibitor: inactive; PAD4 inh: inactive; TCR-CD3 inh: inactive; ABHD4 inh: inactive; SIAE inh: inactive; PRMT1 FP inh: 24

Results for CC1CCN(C(=O)COc2cccc3c2CCN(Cc2ccccc2)C3=O)CC1 ?
HTRA1 inhibitor: inactive; PAD4 inh: inactive; TCR-CD3 inh: inactive; ABHD4 inh: inactive; SIAE inh: 17; PRMT1 FP inh: inactive

What do the screens show for `Fc1ccccc1/C=N/n1cc(-c2ccccc2)[nH]c1=S`?
HTRA1 inhibitor: inactive; PAD4 inh: inactive; TCR-CD3 inh: inactive; ABHD4 inh: inactive; SIAE inh: inactive; PRMT1 FP inh: 23.8

Screens from PubChem BioAssay.
